According to ChEMBL document CHEMBL4680121, “Development of (4-methoxyphenyl)-1H-tetrazol-5-amine regioisomers as a new class of selective antitubercular agents” (Eur J Med Chem, 2020):

What was measured:
[1] = tested on: Mycobacterium intracellulare; experiment: Antimycobacterial activity against Mycobacterium intracellulare assessed as inhibition of microbial growth incubated for 1 week by MABA method; format: functional; settings: 168 h, time 1 weeks
Summary of the method: (§1)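 Microplate Alamar Blue assay using two-fold serial microdilution in Middlebrook 7H9 broth with 10% OADC, compounds 0.125–512 µg/ml from DMSO stocks. Inoculum came from fresh LJ culture, was adjusted to McFarland 1 and diluted 1:20. Plates were incubated 1 week at 37 °C, Alamar blue was added and plates were re-incubated 24 h. MIC was the lowest concentration preventing the blue-to-pink change. Each plate carried growth and sterile controls.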

Mycobacterium avium = experiment: Antimycobacterial activity against Mycobacterium avium assessed as inhibition of microbial growth incubated for 1 week by MABA method; format: functional; settings: 168 h, time 1 weeks
Summary of the method: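 Microplate Alamar Blue assay in Middlebrook 7H9 broth with 10% OADC. Inoculum from fresh LJ culture was adjusted to McFarland 1 and diluted 1:20. DMSO stocks were two-fold serially diluted to final 0.125–512 µg/ml, with growth and sterile controls. Plates ran 1 week at 37 °C, then Alamar blue was added for 24 h. MIC is the lowest concentration preventing the blue-to-pink change.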

Mycobacterium kansasii = experiment: Antibacterial activity against Mycobacterium kansasii assessed as inhibition of microbial growth incubated for 1 week by MABA method; format: functional; settings: 168 h, time 1 weeks; summary of the method: as §1
[2] = tested on: Mycobacterium scrofulaceum; experiment: Antibacterial activity against Mycobacterium scrofulaceum assessed as inhibition of microbial growth incubated for 1 week by MABA method; format: functional; settings: 168 h, time 1 weeks; summary of the method: as §1
Mycobacterium xenopi = experiment: Antibacterial activity against Mycobacterium xenopi assessed as inhibition of microbial growth incubated for 1 week by MABA method; format: functional; settings: 168 h, time 1 weeks; summary of the method: as §1
[3] = tested on: Mycobacterium tuberculosis; experiment: Antitubercular activity against Mycobacterium tuberculosis H37Rv ATCC 25618 assessed as fractional inhibitory concentration index incubated for 14 days in presence of 1/2 x MIC isoniazid by MABA method; format: functional; settings: time 14 day
Summary of the method: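 Interaction analysis in Middlebrook 7H9 with 10% OADC. Combination MICs came from mixing the derivative (1 to 1/32 MIC) with the reference drug at 1/2 MIC, and the reverse, after 14 days at 37 °C with McFarland 1 inoculum. FICI was calculated from the combination MIC values and the MICs alone.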

[4] = tested on: Staphylococcus epidermidis; experiment: Antibacterial activity against Staphylococcus epidermidis ATCC 35984/RP62A assessed as bacterial growth inhibition measured after 18 hrs by two-fold serial microdilution method; format: functional
Summary of the method: (§2)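 Two-fold serial broth microdilution in MH II medium following modified CLSI procedures. Compounds were dissolved in DMSO and diluted in medium to at most 1% solvent, tested from 0.03125 to 512 μg/ml. Final inoculum 10^6 CFU/ml. MIC was taken as the lowest concentration with no visible growth after 18 h at 35 °C.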

Staphylococcus aureus = experiment: Antibacterial activity against Staphylococcus aureus NCTC 4163 assessed as bacterial growth inhibition measured after 18 hrs by two-fold serial microdilution method; format: functional; summary of the method: as §2
Proteus vulgaris = experiment: Antibacterial activity against Proteus vulgaris NCTC 4635 assessed as bacterial growth inhibition measured after 18 hrs by two-fold serial microdilution method; format: functional; summary of the method: as §2
[5] = Cytotoxicity against human HTB-140 cells assessed as LDH release at 100 uM incubated for 72 hrs by LDH assay; format: cell-based; settings: htb-140, 72 h
Summary of the method: (§3)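 LDH release measured with a kit after 72 h exposure to 100 μM compound. Cells were seeded at 1×10^4 per well in DMEM or EMEM with 2% FBS. Absorbance was read at 490 nm. Release (%) = (A sample − A low control)/(A high control − A low control) × 100, with the Triton X-100 (1%) control taken as 100% release. Values are mean ± SD of three independent experiments run in triplicate.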

A549 = experiment: Cytotoxicity against human A549 cells assessed as LDH release at 100 uM incubated for 72 hrs by LDH assay; format: cell-based; settings: a549, 72 h; summary of the method: as §3
HaCaT = experiment: Cytotoxicity against human HaCaT cells assessed as LDH release at 100 uM incubated for 72 hrs by LDH assay; format: cell-based; summary of the method: as §3
[6] = tested on: Mycobacterium tuberculosis; experiment: Antitubercular activity against Mycobacterium tuberculosis H37Rv ATCC 25618 assessed as reduction in bacterial growth incubated for 14 days in presence of 1/2 x MIC ethambutol by MABA method; format: functional; settings: H37Rv ATCC 25618, 336 h, time 14 day
Summary of the method: (§4)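 Checkerboard-type combination in Middlebrook 7H9 with 10% OADC. The test derivative at 1 to 1/32 of its MIC alone was mixed with the reference drug fixed at 1/2 its MIC. 4 ml samples were inoculated with McFarland 1 suspension and incubated 14 days at 37 °C. MIC is the lowest derivative concentration in combination that inhibited growth in liquid medium.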

[7] = tested on: Mycobacterium tuberculosis; experiment: Antitubercular activity against Mycobacterium tuberculosis Spec.192 assessed as reduction in bacterial growth incubated for 14 days in presence of 1/2 x MIC rifampicin by MABA method; format: functional; settings: Mycobacterium tuberculosis, 192, 336 h; time 14 day; summary of the method: as §4
[8] = tested on: Mycobacterium tuberculosis; experiment: Antitubercular activity against Mycobacterium tuberculosis Spec.192 assessed as reduction in bacterial growth incubated for 14 days in presence of 1/2 x MIC isoniazid by MABA method; format: functional; settings: Mycobacterium tuberculosis, 192, 336 h; time 14 day; summary of the method: as §4
[9] = tested on: Mycobacterium tuberculosis; experiment: Antitubercular activity against Mycobacterium tuberculosis Spec.192 assessed as reduction in bacterial growth incubated for 14 days in presence of 1/2 x MIC ethambutol by MABA method; format: functional; settings: Mycobacterium tuberculosis, 192, 336 h; time 14 day; summary of the method: as §4
[10] = tested on: Mycobacterium tuberculosis; experiment: Antitubercular activity against Mycobacterium tuberculosis Spec.192 assessed as streptomycin MIC incubated for 14 days in presence of streptomycin by MABA method; format: functional; settings: Mycobacterium tuberculosis, 192, 336 h; time 14 day
Summary of the method: (§5)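 In Middlebrook 7H9 with 10% OADC, the reference drug (INH, RMP, SM or EMB) at 1 to 1/32 of its MIC alone was mixed with the test derivative fixed at 1/2 its MIC. 4 ml samples were inoculated with McFarland 1 suspension and incubated 14 days at 37 °C. MIC is the lowest drug concentration in combination that inhibited growth.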

[11] = tested on: Mycobacterium tuberculosis; experiment: Antitubercular activity against Mycobacterium tuberculosis Spec.192 assessed as ethambutol MIC incubated for 14 days in presence of ethambutol by MABA method; format: functional; settings: Mycobacterium tuberculosis, 192, 336 h; time 14 day; summary of the method: as §5
V79 = experiment: Cytotoxicity against Chinese Hamster V79 cells assessed as reduction in cell viability at 100 uM measured after 72 hrs by MTT assay; format: cell-based, Cricetulus griseus; settings: v79, 72 h
Summary of the method: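 MTT viability assay on cells grown in DMEM with 10% heat-inactivated FBS, penicillin/streptomycin and 20 mM HEPES at 37 °C/5% CO2. Cells were seeded at 1×10^4 per well and allowed to adhere for 24 h, then the medium was refreshed. Compounds were added at 20–140 μM for 72 h at 37 °C, followed by MTT (0.5 mg/mL in serum-free medium) for 4 h. Untreated cells served as control. IC50 is the concentration giving 50% growth inhibition versus control.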

[12] = tested on: Mycobacterium tuberculosis; experiment: Potentiation of streptomycin-induced antimycobacterial activity against Mycobacterium tuberculosis Spec.192 assessed as fold decrease in streptomycin MIC at 1/2X MIC incubated for 14 days in presence of streptomycin by MABA method; format: functional; settings: time 14 day
Summary of the method: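 Combination assay in Middlebrook 7H9 broth with 10% OADC. The reference drug (INH, RMP, SM or EMB) was varied from 1 to 1/32 of its MIC, and the test derivative was fixed at 1/2 its own MIC. Single-agent MICs were determined first by MABA. Inoculum was 1 McFarland, with 14 days of incubation at 37 °C. The endpoint was the lowest reference-drug concentration that inhibited growth.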

SMILES	MIC [1]	MIC (Mycobacterium avium)	MIC (Mycobacterium kansasii)	MIC [2]	MIC (Mycobacterium xenopi)	fractional inhibitory concentration index (FICI) [3]	MIC [4]	MIC (Staphylococcus aureus)	MIC (Proteus vulgaris)	Activity [5]	Activity (A549)	Activity (HaCaT)	MIC [6]	MIC [7]	MIC [8]	MIC [9]	MIC [10]	MIC [11]	Activity (V79)	fold change (FC) [12]
COc1ccc(-n2nnnc2Nc2cccc(Br)c2)cc1	128 µg/mL	256 µg/mL	512 µg/mL	512 µg/mL	> 512 µg/mL	4.125	> 256 µg/mL	> 256 µg/mL	> 256 µg/mL	< 17%	Non-Toxic	4.88%	0.5 µg/mL	0.5 µg/mL	0.25 µg/mL	0.5 µg/mL	0.25 µg/mL	1 µg/mL	Non-Toxic	2
COc1ccc(-n2nnnc2Nc2ccc(Br)cc2)cc1	128 µg/mL	512 µg/mL	512 µg/mL	512 µg/mL	256 µg/mL	4.125	> 256 µg/mL	> 256 µg/mL	> 256 µg/mL	Non-Toxic	Non-Toxic	7.25%	0.25 µg/mL	0.5 µg/mL	0.25 µg/mL	0.25 µg/mL	0.25 µg/mL	1 µg/mL	Non-Toxic	4
